Experimental data from different studies.
Each line is one published result; the experiments were not run side by side.

For N[C@@H](COCC(=O)N1CCC[C@H](C(=O)NCc2nc(-c3ccc(C(F)(F)F)cc3)cs2)C1)c1ccccc1, the microsomal CLint was 65 µL/min/mg (metabolic stability; human, liver microsomes; 0.5 µM).
O=C1NC2(CCS(=O)(=O)CC2)C(=O)N1c1ccc(F)c(C(F)(F)F)c1 has a chromatographic logD of 2.6 (HPLC; pH 7.4).
With CCOCC(=O)N1CCC[C@H](C(=O)NCc2nc(-c3ccc(C#N)nc3)cs2)C1 the microsomal CLint was 11 µL/min/mg (metabolic stability; male Sprague-Dawley rat, liver microsomes; 0.5 µM).
The logD of c1cc(-c2ccc3ncnc(Nc4ncco4)c3c2)nc(N2CCOCC2)c1 is reported as 3.1 (shake flask; aqueous buffer; pH 7.4).
COc1ccc2c(c1)CN(C(=O)CCN1CCC(Cc3ccccc3)CC1)CC[S@@+]2[O-] has a clearance of 175 mL/min (male human, plasma; intravenous, 0.6 mg/kg, healthy volunteers).
Cc1cc(N2C(=O)NC(C)(C)C2=O)cc(C(F)(F)F)n1 gave a chromatographic logD of 2.2 (HPLC; pH 7.4).
The microsomal CLint of C[C@H]1[C@@H](C(=O)NCc2nc(-c3ccc(C#N)cc3)cs2)CCCN1C(=O)[C@H]1CCC(=O)O1 is reported as 24 µL/min/mg (metabolic stability; male Sprague-Dawley rat, liver microsomes; 0.5 µM).
CC1(C(F)(F)F)NC(=O)N(c2ccc(F)c(C(F)(F)F)c2)C1=O (stereo not shown) gave a chromatographic logD of 3.5 (HPLC; pH 7.4).
O=c1c2c([nH]c3c(Oc4ccc(OC(F)(F)F)cc4)cccc13)CCCC2 gave a microsomal CLint of 21 µL/min/mg (metabolic stability; human, liver microsomes; 1 µM, pH 7.4).
For CC(C)(N)COCC(=O)N1CCC[C@H](C(=O)NCc2nc(-c3ccc(C(F)(F)F)cc3)cs2)C1, the microsomal CLint was 9.9 µL/min/mg (metabolic stability; male Sprague-Dawley rat, liver microsomes; 0.5 µM).
With O=C1NC(CF)(CF)C(=O)N1c1ccc(F)c(C(F)(F)F)c1 the chromatographic logD was 3 (HPLC; pH 7.4).
For O=c1c2ccc(Oc3ccc(OC(F)(F)F)cc3)cc2[nH]c2ccc(Cl)c(F)c12, the microsomal CLint was 9.02 µL/min/mg (metabolic stability; human, liver microsomes; 1 µM, pH 7.4).
COCC(=O)N1CCC[C@H](C(=O)NCc2nc(-c3cncnc3)cs2)C1 gave a microsomal CLint of less than 7 µL/min/mg (metabolic stability; human, liver microsomes; 0.5 µM).
With C[C@]1(O)CCCN(c2nc(Nc3ccc(S(=O)(=O)N[C@@H]4CCN(CC5CCN(c6ccc(C7CCC(=O)NC7=O)cc6F)CC5)C[C@H]4F)cc3F)ncc2C(F)(F)F)C1 (stereo partly shown) the scaled CLint was 22 mL/min/kg (metabolic stability; human, liver microsomes; 1 µM).
For CN1CCN(c2cccc(-c3ccc4ncnc(Nc5ncco5)c4c3)c2)CC1, the logD was 3.3 (shake flask; aqueous buffer; pH 7.4).
With CNS(=O)(=O)c1ccc(Nc2ncc(C(F)(F)F)c(N3CCC(C)(O)CC3)n2)c(C)c1 the scaled CLint was 38 mL/min/kg (metabolic stability; rat, liver microsomes; 1 µM).
CCONC(=O)N1CCC[C@H](C(=O)N[C@H](C)c2nc(-c3ccc(C#N)cc3)cs2)C1 gave a microsomal CLint of 29 µL/min/mg (metabolic stability; male Sprague-Dawley rat, liver microsomes; 0.5 µM).
For C[C@H]1CN(CC2CCN(c3ccc(C4CCC(=O)NC4=O)cc3F)CC2)CC[C@H]1NS(=O)(=O)c1ccc(Nc2ncc(C(F)(F)F)c(N3CCC[C@](C)(O)C3)n2)c(F)c1 (stereo partly shown), the scaled CLint was 23 mL/min/kg (metabolic stability; human, liver microsomes; 1 µM).
CC(C)n1c(C2CCNCC2)nc2c([N+](=O)[O-])c(Br)c(Br)cc21 has a renal clearance of 14.5 mL/min (human, urine; oral, 50 mg, single dose).
